Results reported in ChEMBL document CHEMBL1143676, “2,4,6-Trisubstituted pyridines: Synthesis, topoisomerase I and II inhibitory activity, cytotoxicity, and structure-activity relationship” (Bioorg Med Chem, 2007).
pIC50: −log10 of the molar value. Activity calls are given as the source filed them. The calls are words filed in the database; no cut-off is given here.

Legend:
[1] = organism: Homo sapiens; assay: Inhibition of human topoisomerase 2 at 20 uM
[2] = organism: Homo sapiens; assay: Inhibition of human topoisomerase 2 at 100 uM
[3] = test system: A549; assay: Cytotoxicity against human A549 cells after 48 hrs by SRB method; format: functional, cell-based; conditions: A549, 48 h
Procedure, shortened: (§1)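 SRB assay following the NCI protocol. Cells were kept in log growth with a medium change 24 h before the assay, then trypsinized and seeded at 5 × 10³ (A549, HCT15), 1 × 10⁴ (SK-MEL-2) or 2 × 10⁴ (SK-OV-3) cells/well. After 24 h preincubation at 37 °C in 5% CO₂, compounds in DMSO were added as six 3-fold dilutions (final DMSO <0.5%) for 48 h. Cells were fixed in cold 10% TCA and stained with 0.4% SRB. Bound dye was dissolved in 10 mM Tris (pH 10.5) and absorbance read at 520 nm. Survival fractions came from regression of viability against concentration.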

[4] = test system: SK-OV-3; assay: Cytotoxicity against human SKOV3 cells after 48 hrs by SRB method; format: functional, cell-based; conditions: SK-OV-3, 48 h; procedure, shortened: as §1
[5] = test system: SK-MEL-2; assay: Cytotoxicity against human SK-MEL-2 cells after 48 hrs by SRB method; format: functional, cell-based; conditions: SK-MEL-2, 48 h; procedure, shortened: as §1
[6] = test system: HCT-15; assay: Cytotoxicity against human HCT15 cells after 48 hrs by SRB method; format: functional, cell-based; conditions: HCT-15, 48 h; procedure, shortened: as §1
[7] = organism: Bos taurus; assay: Inhibition of calf thymus topoisomerase 1 assessed as relaxation of supercoiled plasmid DNA at 20 uM
Procedure, shortened: (§2)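 Compound was added at 20 or 100 μM and the mix incubated 30 min at 37 °C. Reactions were stopped with SDS/bromophenol blue/glycerol dye, run on 1% agarose in TAE for 1 h, and stained with ethidium bromide.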

[8] = organism: Bos taurus; assay: Inhibition of calf thymus topoisomerase 1 assessed as relaxation of supercoiled plasmid DNA at 100 uM; procedure, shortened: as §2

SMILES	Activity [1]	Activity [2]	pIC50 [3]	pIC50 [4]	pIC50 [5]	pIC50 [6]	also measured
c1coc(-c2cc(-c3ccoc3)cc(-c3ccncc3)n2)c1	Active	Active	–	–	–	–	–
COc1cc([C@@H]2c3cc4c(cc3[C@@H](O[C@@H]3O[C@@H]5CO[C@@H](C)O[C@H]5[C@H](O)[C@H]3O)[C@H]3COC(=O)[C@H]23)OCO4)cc(OC)c1O [ETOPOSIDE]	–	–	6.49	5.76	6.52	5.61	–
c1csc(-c2cc(-c3ccsc3)cc(-c3ccncc3)n2)c1	–	–	–	–	–	–	Activity [7]: Active; Activity [8]: Active
c1csc(-c2cc(-c3ccncc3)nc(-c3cccs3)c2)c1	–	–	5.38	5.24	5.43	5.76	–
c1ccc(-c2cc(-c3ccoc3)cc(-c3ccco3)n2)nc1	Active	Active	–	–	–	–	–
c1cncc(-c2cc(-c3ccncc3)nc(-c3cccs3)c2)c1	Active	Active	–	–	–	–	–
c1csc(-c2cc(-c3ccoc3)cc(-c3ccncc3)n2)c1	Active	Active	–	–	–	–	–
c1csc(-c2cc(-c3ccncc3)nc(-c3ccsc3)c2)c1	–	–	5.24	4.84	5.05	5.42	–
c1coc(-c2cc(-c3ccsc3)cc(-c3ccncc3)n2)c1	Active	Active	–	–	–	–	–
c1cc(-c2cc(-c3ccsc3)cc(-c3ccsc3)n2)ccn1	–	–	4.56	5.01	5.01	5.60	–
c1cc(-c2cc(-c3ccoc3)cc(-c3ccsc3)n2)ccn1	Active	Active	–	–	–	–	–
c1coc(-c2cc(-c3ccncc3)nc(-c3cccs3)c2)c1	–	–	4.96	5.06	5.27	5.38	–
c1cc(-c2cc(-c3ccncc3)nc(-c3ccsc3)c2)ccn1	Active	Active	–	–	–	–	–
c1ccc(-c2cc(-c3ccsc3)cc(-c3cccs3)n2)nc1	–	–	–	–	–	–	Activity [7]: Active; Activity [8]: Active
c1cncc(-c2cc(-c3ccncc3)nc(-c3ccco3)c2)c1	–	–	–	–	–	–	Activity [7]: Active; Activity [8]: Active
c1coc(-c2cc(-c3cccs3)cc(-c3ccncc3)n2)c1	–	–	–	–	–	–	Activity [7]: Active; Activity [8]: Active
c1cncc(-c2cc(-c3ccsc3)cc(-c3cccs3)n2)c1	–	–	5.56	5.13	5.25	5.39	–
c1cncc(-c2cc(-c3ccco3)cc(-c3cccs3)n2)c1	–	–	4.84	5.23	5.71	5.23	–
